Assay [1] addresses T1, Retinoic acid receptor alpha (Homo sapiens) (UniProt P10276).
T1 sequence (whole entry): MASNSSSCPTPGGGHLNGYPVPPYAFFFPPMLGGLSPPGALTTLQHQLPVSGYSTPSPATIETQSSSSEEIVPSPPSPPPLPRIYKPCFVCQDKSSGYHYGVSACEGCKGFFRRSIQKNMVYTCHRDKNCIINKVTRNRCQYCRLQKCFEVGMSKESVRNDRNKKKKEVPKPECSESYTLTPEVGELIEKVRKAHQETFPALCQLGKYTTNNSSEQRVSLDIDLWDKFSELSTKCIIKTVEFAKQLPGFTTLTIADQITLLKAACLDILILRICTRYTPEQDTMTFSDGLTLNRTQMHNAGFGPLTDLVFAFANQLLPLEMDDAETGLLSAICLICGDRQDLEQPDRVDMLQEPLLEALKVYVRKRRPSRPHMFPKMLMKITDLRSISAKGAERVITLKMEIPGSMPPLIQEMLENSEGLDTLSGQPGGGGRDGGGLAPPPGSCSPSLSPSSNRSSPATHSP
Put plainly: Percent transcriptional activation relative to ATRA in CV-1 cells expressing Retinoic acid receptor RAR alpha. It counts as functional, cell-based. In short, it runs like this:
(§1)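 Cotransfection transactivation assay in CV-1 cells. Full dose-response curves ran from 10^-12 to 10^-5 M. Efficacy is expressed as percent of the ATRA response, with ATRA set at 100%. Values are mean ± SEM of at least three separate experiments, each with triplicate determinations.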

For assay [2], the target named is T2, Retinoic acid receptor RXR-beta (Homo sapiens) (UniProt P28702).
T2 sequence (whole entry): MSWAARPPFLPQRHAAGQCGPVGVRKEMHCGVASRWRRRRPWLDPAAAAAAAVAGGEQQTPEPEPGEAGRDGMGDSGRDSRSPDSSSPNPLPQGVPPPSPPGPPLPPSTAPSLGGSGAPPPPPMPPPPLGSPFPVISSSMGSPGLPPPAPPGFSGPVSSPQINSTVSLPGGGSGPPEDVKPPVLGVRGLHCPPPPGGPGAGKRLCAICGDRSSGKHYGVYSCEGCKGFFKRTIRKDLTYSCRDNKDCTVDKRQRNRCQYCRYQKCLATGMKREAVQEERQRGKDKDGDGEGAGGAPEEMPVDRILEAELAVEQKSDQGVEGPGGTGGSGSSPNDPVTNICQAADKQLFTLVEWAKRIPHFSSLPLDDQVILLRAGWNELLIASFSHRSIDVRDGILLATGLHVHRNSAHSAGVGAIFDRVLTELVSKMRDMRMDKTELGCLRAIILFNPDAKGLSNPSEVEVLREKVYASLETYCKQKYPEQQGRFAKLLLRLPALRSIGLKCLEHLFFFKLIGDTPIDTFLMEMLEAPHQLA
In words: Percent transcriptional activation relative to ATRA in CV-1 cells expressing Retinoid X receptor RXR beta. It counts as functional, cell-based. Put shortly:
as §1

For assay [3], the target named is T3, Retinoic acid receptor gamma (Homo sapiens) (UniProt P13631).
T3 sequence (whole entry): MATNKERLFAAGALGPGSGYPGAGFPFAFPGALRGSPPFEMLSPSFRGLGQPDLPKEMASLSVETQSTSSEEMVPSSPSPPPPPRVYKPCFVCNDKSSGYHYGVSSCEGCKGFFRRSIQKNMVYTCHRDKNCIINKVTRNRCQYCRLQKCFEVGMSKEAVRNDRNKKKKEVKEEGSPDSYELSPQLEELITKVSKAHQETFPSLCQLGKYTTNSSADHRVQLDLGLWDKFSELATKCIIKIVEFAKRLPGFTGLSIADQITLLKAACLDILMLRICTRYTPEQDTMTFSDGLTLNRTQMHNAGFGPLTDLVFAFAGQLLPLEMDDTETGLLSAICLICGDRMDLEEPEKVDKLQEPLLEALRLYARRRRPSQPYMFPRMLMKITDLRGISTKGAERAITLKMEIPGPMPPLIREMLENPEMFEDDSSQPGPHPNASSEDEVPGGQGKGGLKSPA
Put plainly: Percent transcriptional activation relative to ATRA in CV-1 cells expressing Retinoic acid receptor RAR gamma. The class given is functional, cell-based. Put shortly:
as §1

The target of assay [4] is T4, Retinoic acid receptor RXR-gamma (Homo sapiens, UniProt P48443).
T4 sequence (P48443 whole entry): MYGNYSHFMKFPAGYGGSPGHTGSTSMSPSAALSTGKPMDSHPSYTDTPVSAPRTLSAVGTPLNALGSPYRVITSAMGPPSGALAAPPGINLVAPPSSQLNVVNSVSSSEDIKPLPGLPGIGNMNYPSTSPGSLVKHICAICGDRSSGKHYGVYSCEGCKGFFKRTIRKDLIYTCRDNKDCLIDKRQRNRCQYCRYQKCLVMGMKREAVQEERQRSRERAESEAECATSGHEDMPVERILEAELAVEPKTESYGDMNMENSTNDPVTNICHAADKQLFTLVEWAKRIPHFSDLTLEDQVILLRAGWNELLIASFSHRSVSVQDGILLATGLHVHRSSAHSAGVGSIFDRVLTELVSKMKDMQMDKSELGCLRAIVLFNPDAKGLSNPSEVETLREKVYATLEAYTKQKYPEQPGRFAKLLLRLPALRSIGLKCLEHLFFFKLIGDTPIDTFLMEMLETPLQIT
Put plainly: Inhibition of [3H]9-cis-RA binding to Retinoid X receptor RXR gamma.

For assay [5], the target named is T5, Retinoic acid receptor RXR-alpha (Homo sapiens, UniProt P19793).
T5 sequence (P19793 whole entry): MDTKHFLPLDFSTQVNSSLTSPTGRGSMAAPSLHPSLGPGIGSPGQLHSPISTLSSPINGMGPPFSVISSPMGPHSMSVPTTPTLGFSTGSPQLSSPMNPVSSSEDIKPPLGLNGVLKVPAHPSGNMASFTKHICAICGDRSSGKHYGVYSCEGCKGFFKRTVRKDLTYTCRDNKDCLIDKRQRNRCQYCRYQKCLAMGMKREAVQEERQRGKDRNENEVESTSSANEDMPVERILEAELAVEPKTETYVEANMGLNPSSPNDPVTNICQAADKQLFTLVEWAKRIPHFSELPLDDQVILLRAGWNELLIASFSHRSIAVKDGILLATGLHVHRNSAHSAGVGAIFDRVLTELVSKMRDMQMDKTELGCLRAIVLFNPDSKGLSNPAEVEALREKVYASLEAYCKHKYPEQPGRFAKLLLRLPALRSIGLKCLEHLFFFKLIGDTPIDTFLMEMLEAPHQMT
In words: Inhibition of [3H]9-cis-RA binding to Retinoid X receptor RXR alpha.

In assay [6] the target is T5, Retinoic acid receptor RXR-alpha. Put plainly: Transcriptional activation in CV-1 cells expressing Retinoid X receptor RXR alpha; Not active. The class given is functional, cell-based.
Assay [7] deals with T6, Retinoic acid receptor RXR-beta (Homo sapiens, UniProt P28702).
T6 sequence (P28702 whole entry): T2 sequence (whole entry)
Put plainly: Inhibition of [3H]9-cis-RA binding to Retinoid X receptor RXR beta.

In assay [8] the target is T7, Retinoic acid receptor alpha (Homo sapiens, UniProt P10276).
T7 sequence (P10276 whole entry): T1 sequence (whole entry)
In words: Inhibition of [3H]ATRA binding to Retinoic acid receptor RAR alpha.

Assay [9] deals with T8, Retinoic acid receptor beta (Homo sapiens, UniProt P10826).
T8 sequence (P10826 whole entry): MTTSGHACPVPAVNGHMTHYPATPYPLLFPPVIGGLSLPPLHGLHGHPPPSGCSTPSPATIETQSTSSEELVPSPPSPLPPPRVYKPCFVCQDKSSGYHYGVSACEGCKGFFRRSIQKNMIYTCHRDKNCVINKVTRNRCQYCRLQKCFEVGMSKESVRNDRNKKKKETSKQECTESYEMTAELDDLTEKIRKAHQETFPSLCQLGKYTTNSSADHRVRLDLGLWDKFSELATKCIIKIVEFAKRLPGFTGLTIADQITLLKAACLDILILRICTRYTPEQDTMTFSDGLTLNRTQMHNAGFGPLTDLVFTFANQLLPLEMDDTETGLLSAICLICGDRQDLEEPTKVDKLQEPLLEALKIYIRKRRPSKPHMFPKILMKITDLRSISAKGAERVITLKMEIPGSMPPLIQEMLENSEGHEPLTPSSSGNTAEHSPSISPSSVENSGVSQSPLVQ
In words: Inhibition of [3H]ATRA binding to Retinoic acid receptor RAR beta.

Assay [10] concerns the target T6, Retinoic acid receptor RXR-beta. Put plainly: Transcriptional activation in CV-1 cells expressing Retinoid X receptor RXR beta. The class given is functional, cell-based.
Assay [11] concerns the target T4, Retinoic acid receptor RXR-gamma. Put plainly: Transcriptional activation in CV-1 cells expressing Retinoid X receptor RXR gamma; Not active. It counts as functional, cell-based.
Assay [12] deals with T8, Retinoic acid receptor beta. In words: Transcriptional activation in CV-1 cells expressing Retinoic acid receptor RAR beta. It counts as functional, cell-based.
Assay [13] deals with T4, Retinoic acid receptor RXR-gamma. Put plainly: Transcriptional activation in CV-1 cells expressing Retinoid X receptor RXR gamma. The class given is functional, cell-based.
Assay [14] addresses T5, Retinoic acid receptor RXR-alpha. Put plainly: Transcriptional activation in CV-1 cells expressing Retinoid X receptor RXR alpha. It counts as functional, cell-based.
The target in assay [15] is T7, Retinoic acid receptor alpha. In words: Transcriptional activation in CV-1 cells expressing Retinoic acid receptor RAR alpha. It counts as functional, cell-based.

In the case of `CC1=C(/C=C/C(C)=C/C=C/C(C)=C/C(=O)O)C(C)(C)CCC1`, the Efficacy in assay [1], in assay [2] and in assay [3] was 100% throughout.

In general, Ki refers to a measure of affinity in units of concentration, obtained from inhibition or displacement. Read a low Ki as a stronger hold on the target. Broadly, the EC50 is the concentration at which the effect is half-maximal. Turning to `CC(/C=C/C=C(\C)c1cc(C(C)(C)C)cc(C(C)(C)C)c1)=C\C(=O)O` (stereo in doubt; form 2) [listing 1 of 2 here], the inhibition constant (Ki) in assay [4] was determined as 320 nM; in [5] it was 223 nM; in assay [7], 560 nM; in assay [8], 1.1 nM; in assay [9], 0.7 nM. For the same compound, the concentration for a half-maximal effect (EC50) entry in assay [6] was “Not Active”; in [10], “Not Active”; in assay [11] it was “Not Active”; in assay [12], 2.2 nM.

For `CC1=C(/C=C/C(C)=C\C=C\C(C)=C\C(=O)O)C(C)(C)CCC1`, the Efficacy in assay [1] amounted to 81%; in assay [2], 128%; in [3] it was 93%.

As for `CC(/C=C/C=C(\C)c1cc(C(C)(C)C)cc(C(C)(C)C)c1)=C\C(=O)O` (stereo in doubt; form 1) [listing 1 of 2 here], the Efficacy in [1] was 39%; in [2], 27%; in assay [3] it was 58%.

Turning to `CC(/C=C/C=C(\C)c1cc(C(C)(C)C)cc(C(C)(C)C)c1)=C\C(=O)O` (stereo in doubt; form 1) [listing 2 of 2 here], the Ki in assay [4] turned out to be 9.3 nM; in [5], 4.6 nM; in [7], 10.2 nM; in assay [8], 63.5 nM; in [9] it was 90 nM. For the same compound, the EC50 in [13] is 77 nM; in assay [14], 134 nM; in assay [15], 65 nM; in assay [10], 87 nM; in [12], 24 nM.

Turning to `CC(/C=C/C=C(\C)c1cc(C(C)(C)C)cc(C(C)(C)C)c1)=C\C(=O)O` (stereo in doubt; form 2) [listing 2 of 2 here], the Efficacy worked out at 31% in assay [1] and 48% in [3].

The record behind these values is ChEMBL document CHEMBL1129042, “Discovery of novel retinoic acid receptor agonists having potent antiproliferative activity in cervical cancer cells” (J Med Chem, 1996).
